Source: ChEMBL document CHEMBL4725358 (J Med Chem, 2020)
The source made the active and inactive calls. The rule behind the calls is not given here.

Columns and labels:
[1] = target: Probable G-protein coupled receptor 34 (Mus musculus) (UniProt Q9R1K6); experiment: (§1) Agonist activity at mouse GPR34 expressed in HEK293 cells co-transfected with AP-TGFalpha/Galphaq/i1 assessed as induction of ectodomain shedding of membrane bound AP-TGFalpha after 1 hr by p-NPP substrate based microplate reader analysis; type: cell-based
Procedure, shortened: (§2)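 HEK293 cells transiently transfected with AP-TGFα, chimeric Gα and mouse GPR34 vectors, then treated with compound. Empty-vector cells (AP-TGFα plus chimeric Gα) served as background. Receptor-specific AP-TGFα release was taken after subtracting that background, and concentration-response curves gave EC50 and Emax. Mean and SEM of 3−8 independent experiments.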

[2] = target: Probable G-protein coupled receptor 34 (Mus musculus, UniProt Q9R1K6); experiment: as §1; type: cell-based; procedure, shortened: as §2
[3] = target: Probable G-protein coupled receptor 34 (Mus musculus) (UniProt Q9R1K6); experiment: Agonist activity at mouse GPR34 expressed in HEK293 cells co-transfected with AP-TGFalpha/Galphaq/i1 assessed as induction of ectodomain shedding of membrane bound AP-TGFalpha after 1 hr by p-NPP substrate based microplate reader analysis relative to control; type: cell-based; procedure, shortened: as §2
[4] = target: Probable G-protein coupled receptor 34 (Mus musculus) (UniProt Q9R1K6); experiment: Agonist activity at mouse GPR34 expressed in HEK293 cells co-transfected with AP-TGFalpha/Galphaq/i1 assessed as induction of ectodomain shedding of membrane bound AP-TGFalpha after 1 hr by p-NPP substrate based microplate reader analysis relative to positive control; type: cell-based; procedure, shortened: as §2
[5] = target: Putative P2Y purinoceptor 10 (Mus musculus, UniProt Q8BFU7); experiment: Agonist activity at mouse P2Y10 expressed in HEK293 cells co-transfected with AP-TGFalpha/Galphaq/i1 assessed as induction of ectodomain shedding of membrane bound AP-TGFalpha after 1 hr by p-NPP substrate based microplate reader analysis; type: cell-based
Procedure, shortened: (§3)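 Run the same way as the GPR34 shedding assay, but with a mouse P2Y10 expression vector in HEK293 cells alongside AP-TGFα and chimeric Gα. Receptor-specific AP-TGFα release was found by subtracting the empty-vector background. EC50 and Emax came from concentration-response curves. Mean and SEM of 3−8 independent experiments.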

[6] = target: Putative P2Y purinoceptor 10 (Mus musculus) (UniProt Q8BFU7); experiment: Agonist activity at mouse P2Y10 expressed in HEK293 cells co-transfected with AP-TGFalpha/Galphaq/i1 assessed as induction of ectodomain shedding of membrane bound AP-TGFalpha after 1 hr by p-NPP substrate based microplate reader analysis relative to control; type: cell-based; procedure, shortened: as §3
[7] = target: Putative P2Y purinoceptor 10 (Mus musculus) (UniProt Q8BFU7); experiment: Agonist activity at mouse P2Y10 expressed in HEK293 cells co-transfected with AP-TGFalpha/Galphaq/i1 assessed as induction of ectodomain shedding of membrane bound AP-TGFalpha after 1 hr by p-NPP substrate based microplate reader analysis relative to positive control; type: cell-based; details: filed as agonist; procedure, shortened: as §3
[8] = target: Probable G-protein coupled receptor 34 (Mus musculus) (UniProt Q9R1K6); experiment: Agonist activity at mouse GPR34 expressed in HEK293 cells co-transfected with Galphaq/i1 assessed as increase in calcium influx by calcium 5 dye based FLIPR assay; type: functional, cell-based
Procedure, shortened: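 Mouse GPR34-expressing HEK293 cells were monitored for calcium influx after compound was added at 100 nM or 10 nM. Each run was done in triplicate and reported as mean and S.D.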

[9] = target: T1, G protein-coupled receptor 34a (Danio rerio, UniProt Q6XCC7); experiment: Agonist activity at zebrafish GPR34 type a expressed in HEK293 cells co-transfected with AP-TGFalpha/Galphaq/i1 assessed as induction of ectodomain shedding of membrane bound AP-TGFalpha after 1 hr by p-NPP substrate based microplate reader analysis; type: cell-based
T1 sequence (Q6XCC7 whole entry): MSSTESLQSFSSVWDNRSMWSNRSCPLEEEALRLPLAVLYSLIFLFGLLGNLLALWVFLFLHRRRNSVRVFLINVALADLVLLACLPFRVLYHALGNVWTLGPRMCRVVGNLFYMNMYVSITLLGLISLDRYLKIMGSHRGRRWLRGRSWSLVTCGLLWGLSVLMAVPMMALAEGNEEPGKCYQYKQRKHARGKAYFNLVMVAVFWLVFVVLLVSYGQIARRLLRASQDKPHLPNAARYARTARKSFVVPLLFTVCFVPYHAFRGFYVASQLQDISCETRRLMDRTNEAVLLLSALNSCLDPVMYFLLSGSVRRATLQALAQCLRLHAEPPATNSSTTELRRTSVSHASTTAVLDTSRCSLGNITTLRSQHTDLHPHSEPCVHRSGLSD

[10] = target: T2, G protein-coupled receptor 34a (Danio rerio) (UniProt Q6XCC7); experiment: Agonist activity at zebrafish GPR34 type a expressed in HEK293 cells co-transfected with AP-TGFalpha/Galphaq/i1 assessed as induction of ectodomain shedding of membrane bound AP-TGFalpha after 1 hr by p-NPP substrate based microplate reader analysis relative to control; type: cell-based
T2 sequence (whole entry): T1 sequence (Q6XCC7 whole entry)

[11] = target: T3, G protein-coupled receptor 34b (Danio rerio, UniProt B0S6P9); experiment: Agonist activity at zebrafish GPR34 type b expressed in HEK293 cells co-transfected with AP-TGFalpha/Galphaq/i1 assessed as induction of ectodomain shedding of membrane bound AP-TGFalpha after 1 hr by p-NPP substrate based microplate reader analysis; type: cell-based
T3 sequence (B0S6P9 whole entry): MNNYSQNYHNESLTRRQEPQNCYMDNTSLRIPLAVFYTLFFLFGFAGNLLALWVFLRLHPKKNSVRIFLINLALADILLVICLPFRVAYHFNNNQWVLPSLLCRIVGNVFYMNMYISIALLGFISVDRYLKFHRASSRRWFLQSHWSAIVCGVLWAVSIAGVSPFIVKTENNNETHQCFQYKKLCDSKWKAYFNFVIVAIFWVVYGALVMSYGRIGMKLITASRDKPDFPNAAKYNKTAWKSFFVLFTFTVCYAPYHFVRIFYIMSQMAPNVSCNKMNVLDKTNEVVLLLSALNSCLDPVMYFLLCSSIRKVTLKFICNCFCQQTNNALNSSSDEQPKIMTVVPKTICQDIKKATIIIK

[12] = target: T4, G protein-coupled receptor 34b (Danio rerio) (UniProt B0S6P9); experiment: Agonist activity at zebrafish GPR34 type b expressed in HEK293 cells co-transfected with AP-TGFalpha/Galphaq/i1 assessed as induction of ectodomain shedding of membrane bound AP-TGFalpha after 1 hr by p-NPP substrate based microplate reader analysis relative to control; type: cell-based
T4 sequence (whole entry): T3 sequence (B0S6P9 whole entry)

[13] = target: Probable G-protein coupled receptor 34 (Homo sapiens, UniProt Q9UPC5); experiment: Agonist activity at human GPR34 expressed in HEK293 cells co-transfected with AP-TGFalpha/Galphaq/i1 assessed as induction of ectodomain shedding of membrane bound AP-TGFalpha after 1 hr by p-NPP substrate based microplate reader analysis; type: cell-based
Probable G-protein coupled receptor 34 (Homo sapiens, UniProt Q9UPC5), sequence (Q9UPC5 whole entry, the tested form may be a part): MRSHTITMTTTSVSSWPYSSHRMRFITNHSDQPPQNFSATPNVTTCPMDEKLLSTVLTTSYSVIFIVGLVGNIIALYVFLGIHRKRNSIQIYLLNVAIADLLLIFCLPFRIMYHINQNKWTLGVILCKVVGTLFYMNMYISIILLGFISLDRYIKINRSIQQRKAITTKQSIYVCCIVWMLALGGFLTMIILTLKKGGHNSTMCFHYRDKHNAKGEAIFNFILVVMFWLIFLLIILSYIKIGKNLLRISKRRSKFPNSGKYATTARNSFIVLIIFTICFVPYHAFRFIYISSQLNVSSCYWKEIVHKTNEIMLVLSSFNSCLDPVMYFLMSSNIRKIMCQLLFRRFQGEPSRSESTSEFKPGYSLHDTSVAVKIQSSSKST

Putative P2Y purinoceptor 10 (Mus musculus), sequence (Q8BFU7 whole entry, the tested form may be a part): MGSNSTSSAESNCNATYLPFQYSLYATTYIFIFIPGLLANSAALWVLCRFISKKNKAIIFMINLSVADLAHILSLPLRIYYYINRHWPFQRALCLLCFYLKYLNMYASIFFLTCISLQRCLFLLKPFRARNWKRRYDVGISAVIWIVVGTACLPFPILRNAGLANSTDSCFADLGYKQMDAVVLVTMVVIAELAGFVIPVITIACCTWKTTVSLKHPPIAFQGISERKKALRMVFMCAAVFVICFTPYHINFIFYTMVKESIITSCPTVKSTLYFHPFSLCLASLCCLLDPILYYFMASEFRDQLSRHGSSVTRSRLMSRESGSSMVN
Putative P2Y purinoceptor 10, sequence (Q8BFU7 whole entry, the tested form may be a part): as above
Probable G-protein coupled receptor 34 (Mus musculus), sequence (Q9R1K6 whole entry, the tested form may be a part): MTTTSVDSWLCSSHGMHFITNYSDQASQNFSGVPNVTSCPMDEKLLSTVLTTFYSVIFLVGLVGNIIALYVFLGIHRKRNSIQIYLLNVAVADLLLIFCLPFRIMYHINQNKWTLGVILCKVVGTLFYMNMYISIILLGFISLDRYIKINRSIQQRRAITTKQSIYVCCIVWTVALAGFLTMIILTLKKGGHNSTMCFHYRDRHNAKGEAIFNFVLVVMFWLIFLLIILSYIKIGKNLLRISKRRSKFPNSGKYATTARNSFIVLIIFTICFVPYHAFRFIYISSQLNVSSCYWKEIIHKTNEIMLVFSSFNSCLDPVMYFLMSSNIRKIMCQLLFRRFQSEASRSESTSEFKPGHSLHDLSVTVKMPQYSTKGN
Probable G-protein coupled receptor 34 (Mus musculus, UniProt Q9R1K6), sequence (Q9R1K6 whole entry, the tested form may be a part): as above

Structure (SMILES) | pEC50 [1] | EC50 ([2]; hek293) | Emax [3] | fold change (FC) [4] | EC50 [5] [nM] | Emax [6] [%] | fold change (FC) [7] | Activity [8] | EC50 [9] [nM] | Emax [10] [%] | EC50 [11] [nM] | Emax [12] [%] | EC50 ([2]; read-out: EC50) [nM] | fold change (FC) ([4]; filed as agonist) | Activity ([8]; filed as agonist) | EC50 [13] [nM]
CCCCCCCCCCCOc1ccccc1CCC(=O)O[C@H]1CCOC[C@@H]1OP(=O)(O)OC[C@H](N)C(=O)O | inactive | Not Active | inactive | inactive | 12 | 11.1 | 0.14 | inactive | – | – | – | – | – | – | – | –
CCCCCCCC/C=C\CCCCCCCC(=O)OC[C@@H](O)COP(=O)(O)OC[C@H](N)C(=O)O | – | – | – | – | 20 | 13.6 | – | – | 130 | 22.1 | 3.5 | 25.1 | – | – | – | –
CCCCCCCCCCCOc1ccccc1CCC(=O)O[C@@H]1CCOC[C@H]1OP(=O)(O)OC[C@H](N)C(=O)O | – | – | 10.3% | – | 1 | 10.6 | 1.7 | – | 510 | 14 | 12 | 25 | 0.83 | 100 | Active | 0.75
